Data: ChEMBL document CHEMBL4627246, “Pyroglutamide-Based P2X7 Receptor Antagonists Targeting Inflammatory Bowel Disease” (J Med Chem, 2020)
The source made the active and inactive calls. No rule for the calls is given here.

target: T1, P2X purinoceptor 7 (Homo sapiens) (UniProt Q99572); assay: Inhibition of human P2X7 expressed in human HEK293 cells assessed as reduction in BzATP-stimulated TO-PRO-3 incorporation at 10 uM preincubated with compound and TO-PRO-3 for 15 mins prior to BzATP addition and measured after 1 hr by Fluo-3AM dye based flow cytometry relative to control; assay type: cell-based
T1 sequence (whole entry): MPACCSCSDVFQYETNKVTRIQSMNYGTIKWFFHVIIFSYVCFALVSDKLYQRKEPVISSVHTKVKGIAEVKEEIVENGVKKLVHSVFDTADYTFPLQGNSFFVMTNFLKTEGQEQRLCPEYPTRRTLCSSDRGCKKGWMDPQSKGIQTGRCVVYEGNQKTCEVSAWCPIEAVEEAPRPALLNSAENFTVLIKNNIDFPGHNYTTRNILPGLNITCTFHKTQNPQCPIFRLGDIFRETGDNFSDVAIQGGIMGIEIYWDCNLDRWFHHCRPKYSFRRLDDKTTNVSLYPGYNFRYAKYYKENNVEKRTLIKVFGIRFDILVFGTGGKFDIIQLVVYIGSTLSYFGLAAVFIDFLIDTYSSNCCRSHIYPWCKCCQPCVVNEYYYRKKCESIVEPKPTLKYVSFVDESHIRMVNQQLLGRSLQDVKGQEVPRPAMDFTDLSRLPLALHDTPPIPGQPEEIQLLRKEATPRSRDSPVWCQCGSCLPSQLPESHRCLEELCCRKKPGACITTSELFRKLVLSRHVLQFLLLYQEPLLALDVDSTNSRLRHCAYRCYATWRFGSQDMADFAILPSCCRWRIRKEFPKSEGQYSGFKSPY
Outline: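 HEK-293 cells overexpressing human P2RX7 loaded with Fluo-3 AM, then incubated with TO-PRO-3 (large pore uptake) and propidium iodide (viability) plus compound (10⁻⁵ M single point) for 15 min before BzATP 100 µM. After 1 h, flow cytometry; percentage of Fluo-3/TO-PRO-3 double-positive cells calculated. Mean of n ≥ 2 with positive control.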

**Q.** How did the inhibition turn out when `COc1ccc(NC(=O)[C@@H]2CCC(=O)N2)cc1F` was run?
**A.** inactive

**Q.** How did the inhibition turn out when `Cc1ccc(CN2C(=O)CC[C@H]2C(=O)NCCc2ccccc2)cc1` was run?
**A.** 0%

**Q.** `CCCCCCNC(=O)[C@@H]1CCC(=O)N1` was tested. Which inhibition did it give?
**A.** inactive

**Q.** How did the inhibition turn out when `COC(=O)[C@@H]1CCC(=O)N1c1cccc(C(F)(F)F)c1` was run?
**A.** inactive

**Q.** `COC(=O)C1C/C(=C\N(C)C)C(=O)N1C(=O)OC` (stereo unspecified) was tested. Which inhibition did it give?
**A.** inactive

**Q.** Which inhibition does the source give for `O=C(NCc1ccccc1)[C@@H]1CCC(=O)N1Cc1ccccc1` here?
**A.** 0%

**Q.** `COC(=O)[C@@H]1CCC(=O)N1c1ccc(Cl)cc1Cl` was tested. Which inhibition did it give?
**A.** inactive

**Q.** For `O=C(NCc1ccc(Cl)cc1Cl)[C@@H]1CCC(=O)N1Cc1ccc(Cl)cc1Cl`, which inhibition is on record?
**A.** 0%

**Q.** Which inhibition does the source give for `COc1ccc(NC(=O)[C@@H]2CCC(=O)N2)c(OC)c1` here?
**A.** inactive

**Q.** How did the inhibition turn out when `O=C1CC[C@@H](C(=O)Nc2ccc(Cl)cc2Cl)N1` was run?
**A.** inactive

**Q.** For `O=C(NCc1ccc(Cl)cc1Cl)[C@@H]1CCC(=O)N1c1cccc(C(F)(F)F)c1`, which inhibition is on record?
**A.** 0%

**Q.** Which inhibition does the source give for `COc1ccccc1CNC(=O)[C@@H]1CCC(=O)N1` here?
**A.** inactive

**Q.** How did the inhibition turn out when `O=C1CC[C@@H](C(=O)NCc2cccc(C(F)(F)F)c2Cl)N1` was run?
**A.** inactive

**Q.** `COC(=O)C1CNC(=O)C1` (stereo unspecified) was tested. Which inhibition did it give?
**A.** inactive

**Q.** Which inhibition does the source give for `O=C1CC[C@@H](C(=O)NCc2cc(C(F)(F)F)ccc2Cl)N1` here?
**A.** inactive

**Q.** For `COC(=O)[C@@H]1CCC(=O)N1c1ccc(C#N)cc1`, which inhibition is on record?
**A.** inactive

**Q.** `O=C(NCc1ccc(Cl)cc1Cl)[C@@H]1CCC(=O)N1c1ccncc1` was tested. Which inhibition did it give?
**A.** 0%

**Q.** With `O=C1CC[C@@H](C(=O)NCCc2ccccc2)N1` as the compound, how does the inhibition read?
**A.** inactive

**Q.** For `COC(=O)[C@@H]1CCC(=O)N1c1cc(Cl)cc(Cl)c1`, which inhibition is on record?
**A.** inactive

**Q.** For `O=C1CC[C@@H](C(=O)NCc2ccncc2)N1`, which inhibition is on record?
**A.** inactive

**Q.** `O=C1CC[C@@H](C(=O)NCc2ccccc2Cl)N1` was tested. Which inhibition did it give?
**A.** inactive

**Q.** Which inhibition does the source give for `COc1ccc(CNC(=O)[C@@H]2CCC(=O)N2)c(OC)c1` here?
**A.** inactive

**Q.** `COC(=O)[C@@H]1CCC(=O)N1Cc1ccccc1Cl` was tested. Which inhibition did it give?
**A.** inactive

**Q.** For `O=C(Nc1ccc(Cl)cc1Cl)[C@@H]1CCC(=O)N1c1ccccc1`, which inhibition is on record?
**A.** 0%

**Q.** For `C[C@@H](NC(=O)[C@@H]1CCC(=O)N1)c1ccccc1`, which inhibition is on record?
**A.** inactive

**Q.** For `CN(C)/C=C1\C[C@@H](C(=O)NCc2ccc(Cl)cc2Cl)NC1=O`, which inhibition is on record?
**A.** 53%

**Q.** Which inhibition does the source give for `C[C@H](NC(=O)[C@@H]1C/C(=C\N(C)C)C(=O)N1)c1ccccc1` here?
**A.** 0%

**Q.** With `COC(=O)[C@@H]1CCC(OC)=N1` as the compound, how does the inhibition read?
**A.** inactive

**Q.** `COC(=O)[C@@H]1CCC(=O)N1C(c1ccccc1)c1ccccc1` was tested. Which inhibition did it give?
**A.** inactive

**Q.** For `COC(=O)[C@@H]1CCC(=O)N1Cc1ccccc1`, which inhibition is on record?
**A.** inactive

**Q.** With `COC(=O)[C@@H]1CCC(=O)N1` as the compound, how does the inhibition read?
**A.** inactive

**Q.** With `O=C1CC[C@@H](C(=O)NCc2ccccc2)N1` as the compound, how does the inhibition read?
**A.** inactive

**Q.** Which inhibition does the source give for `O=C1CC[C@@H](C(=O)NCc2ccc(Cl)cc2Cl)N1` here?
**A.** inactive

**Q.** With `COc1ccccc1CNC(=O)[C@@H]1C/C(=C\N(C)C)C(=O)N1` as the compound, how does the inhibition read?
**A.** 0%

**Q.** `CN(C)C(=O)[C@@H]1CCC(=O)N1c1ccccc1` was tested. Which inhibition did it give?
**A.** 0%

**Q.** With `O=C1CC[C@@H](C(=O)NC2CCCCC2)N1` as the compound, how does the inhibition read?
**A.** inactive

**Q.** For `O=C(NCc1ccc(Cl)cc1Cl)[C@@H]1CCC(=O)N1Cc1ccc([N+](=O)[O-])cc1`, which inhibition is on record?
**A.** 0%

**Q.** `C[C@@H](c1ccccc1)N1C(=O)[C@@H]2C/C(=C\N(C)C)C(=O)N2C1N(C)C` (stereo partly specified) was tested. Which inhibition did it give?
**A.** 0%

**Q.** How did the inhibition turn out when `O=C(NCCc1ccccc1)[C@@H]1CCC(=O)N1Cc1ccccc1` was run?
**A.** 0%

**Q.** For `C[C@H](NC(=O)[C@@H]1CCC(=O)N1c1cccs1)c1ccc(Cl)cc1Cl`, which inhibition is on record?
**A.** 0%

**Q.** Which inhibition does the source give for `O=C(NCCc1ccccc1)[C@@H]1CCC(=O)N1Cc1ccc([N+](=O)[O-])cc1` here?
**A.** 0%

**Q.** With `O=C1CC[C@@H](C(=O)NCC2CCCCC2)N1` as the compound, how does the inhibition read?
**A.** inactive

**Q.** `COc1cc(NC(=O)[C@@H]2CCC(=O)N2)cc(OC)c1OC` was tested. Which inhibition did it give?
**A.** inactive

**Q.** How did the inhibition turn out when `O=C1CC[C@@H](C(=O)NC2CC3CCC2C3)N1` (stereo partly specified) was run?
**A.** inactive

**Q.** Which inhibition does the source give for `COC(=O)[C@@H]1CCC(=O)N1Cc1ccc(OC)cc1` here?
**A.** inactive

**Q.** `CN(C)C1N(Cc2ccc(Cl)cc2Cl)C(=O)[C@@H]2CC(=O)C(=O)N12` (stereo partly specified) was tested. Which inhibition did it give?
**A.** 0%

**Q.** `COC(=O)[C@@H]1CCC(=O)N1c1ccc(Cl)cc1` was tested. Which inhibition did it give?
**A.** inactive

**Q.** For `Cc1ccc(NC(=O)[C@@H]2CCC(=O)N2)cc1`, which inhibition is on record?
**A.** inactive

**Q.** Which inhibition does the source give for `COC(=O)[C@@H]1CCC(=O)N1C` here?
**A.** inactive

**Q.** With `O=C(NCc1ccc(Cl)cc1Cl)[C@@H]1CCC(=O)N1Cc1ccccc1Cl` as the compound, how does the inhibition read?
**A.** 85%

**Q.** How did the inhibition turn out when `O=C(NCc1ccccc1Cl)[C@@H]1CCC(=O)N1Cc1ccc(Cl)cc1Cl` was run?
**A.** 0%

**Q.** For `CN(C)/C=C1\CC[C@@H](C(=O)NCc2ccc(Cl)cc2Cl)NC1=O`, which inhibition is on record?
**A.** 6%

**Q.** Which inhibition does the source give for `COC(=O)[C@@H]1CCC(=O)N1c1cccs1` here?
**A.** inactive

**Q.** For `COC(=O)[C@@H]1CCC(=O)N1Cc1ccc(Cl)cc1`, which inhibition is on record?
**A.** inactive

**Q.** For `O=C(NCc1ccco1)[C@@H]1CCC(=O)N1Cc1ccc(Cl)cc1Cl`, which inhibition is on record?
**A.** 0%

**Q.** `COC(=O)[C@@H]1CCC(=O)N1Cc1ccc(Br)cc1` was tested. Which inhibition did it give?
**A.** inactive

**Q.** How did the inhibition turn out when `O=C(NCc1ccc(Cl)cc1Cl)[C@@H]1CCC(=O)N1c1ccccc1Cl` was run?
**A.** 0%

**Q.** For `C[C@@H](NC(=O)[C@@H]1C/C(=C\N(C)C)C(=O)N1)c1ccccc1`, which inhibition is on record?
**A.** 0%

**Q.** For `COC(=O)[C@@H]1COC(=O)N1`, which inhibition is on record?
**A.** inactive

**Q.** How did the inhibition turn out when `COC(=O)[C@@H]1CCC(=O)N1C(c1ccc(Cl)cc1)c1ccc(Cl)cc1` was run?
**A.** inactive

**Q.** For `COC(=O)[C@@H]1CCC(=O)N1Cc1ccc(C)cc1`, which inhibition is on record?
**A.** inactive

**Q.** How did the inhibition turn out when `CN(C)/C=C1\C[C@H]2C(=O)N(Cc3ccccc3)C(N(C)C)N2C1=O` (stereo partly specified) was run?
**A.** 0%

**Q.** How did the inhibition turn out when `O=C(NCc1ccc(Cl)cc1Cl)C1CC(=O)N(c2cccs2)C1` (stereo unspecified) was run?
**A.** 92%

**Q.** With `O=C1N[C@H](C(=O)O)CO1` as the compound, how does the inhibition read?
**A.** inactive

**Q.** `CN(C)/C=C1\C[C@H]2C(=O)N(CCc3ccccc3)C(N(C)C)N2C1=O` (stereo partly specified) was tested. Which inhibition did it give?
**A.** 0%

**Q.** `NC(=O)[C@@H]1CCC(=O)N1` was tested. Which inhibition did it give?
**A.** inactive

**Q.** Which inhibition does the source give for `O=C(NCc1ccc(Cl)cc1Cl)[C@@H]1CCC(=O)N1c1cc(Cl)cc(Cl)c1` here?
**A.** 0%

**Q.** `COC(=O)[C@@H]1CCC(=O)N1c1ccccc1` was tested. Which inhibition did it give?
**A.** inactive

**Q.** How did the inhibition turn out when `O=C(NCc1ccc(Cl)cc1Cl)[C@@H]1CCC(=O)N1c1cccc2ncccc12` was run?
**A.** 0%

**Q.** How did the inhibition turn out when `COc1cc(N2C(=O)[C@@H]3C/C(=C\N(C)C)C(=O)N3C2N(C)C)cc(OC)c1OC` (stereo partly specified) was run?
**A.** 0%

**Q.** For `COC(=O)[C@@H]1CCC(=O)N1[Si](C)(C)C`, which inhibition is on record?
**A.** inactive

**Q.** How did the inhibition turn out when `COC(=O)[C@@H]1CCC(=O)N1Cc1ccc([N+](=O)[O-])cc1` was run?
**A.** inactive

**Q.** `O=C1CC[C@@H](C(=O)Nc2ccccc2)N1` was tested. Which inhibition did it give?
**A.** inactive

**Q.** Which inhibition does the source give for `COC(=O)[C@@H]1CCC(=O)N1c1cccc2ncccc12` here?
**A.** inactive

**Q.** With `O=C(NCc1ccc(Cl)cc1Cl)[C@@H]1C/C(=N\O)C(=O)N1c1cccs1` as the compound, how does the inhibition read?
**A.** 76%

**Q.** For `O=C1CCCC(C(=O)O)N1` (stereo unspecified), which inhibition is on record?
**A.** 0%

**Q.** With `COc1ccc(CNC(=O)[C@@H]2CCC(=O)N2)cc1` as the compound, how does the inhibition read?
**A.** inactive

**Q.** Which inhibition does the source give for `COC(=O)[C@@H]1CCC(=O)N1Cc1ccc(Cl)cc1Cl` here?
**A.** inactive

**Q.** Which inhibition does the source give for `COc1ccc(NC(=O)[C@@H]2CCC(=O)N2)cc1` here?
**A.** inactive

**Q.** Which inhibition does the source give for `COC(=O)[C@@H]1CCC(=O)N1c1ccoc1` here?
**A.** inactive

**Q.** With `O=C1CC[C@@H](C(=O)Nc2ccncc2)N1` as the compound, how does the inhibition read?
**A.** inactive

**Q.** Which inhibition does the source give for `COC(=O)[C@@H]1CCC(=O)N1c1ccc(OC)cc1` here?
**A.** inactive

**Q.** Which inhibition does the source give for `COC(=O)[C@@H]1CCC(=O)N1c1ccccc1Cl` here?
**A.** inactive

**Q.** For `C[C@H](NC(=O)[C@@H]1CCC(=O)N1)c1ccccc1`, which inhibition is on record?
**A.** inactive

**Q.** How did the inhibition turn out when `O=C1CC[C@@H](C(=O)NCCc2ccc(Cl)cc2Cl)N1` was run?
**A.** inactive

**Q.** `COC(=O)[C@@H]1CCC(=O)N1c1ccncc1` was tested. Which inhibition did it give?
**A.** inactive
